Results from ChEMBL document CHEMBL4422684, “Identification of novel lysine demethylase 5-selective inhibitors by inhibitor-based fragment merging strategy” (Bioorg Med Chem, 2019).
pIC50: −log10 of the molar value. Calls of active or inactive are those of the source. No cut-off for these calls is given here.

Assays:
[1] = target: Histone lysine demethylase PHF8 (Homo sapiens, UniProt Q9UPP1); experiment: Inhibition of human N-terminal FLAG-tagged KDM7B (2 to 525 residues) expressed in baculovirus infected Sf9 insect cells at 25 uM using H3(1-21)K9(Me2)-GGK(Biotin)/2-OG as substrate measured after 1 hr by Alphalisa assay relative to control
Method in brief: (§1)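 AlphaLISA demethylase assay in 50 mM HEPES pH 7.5, 0.1% BSA, 0.01% Tween 20 with DMSO. Enzyme and inhibitor combined, then peptide plus 2-OG (50 µM), Fe(II) (5 µM) and ascorbate (100 µM) in the added mix; 1 h at room temperature with shaking.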

A549 [2] = experiment: Inhibition of KDM4 in human A549 cells assessed as increase in H3K9me3 levels up to 25 uM after 48 hrs by Western blot analysis; type: cell-based
Method in brief: (§2)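 A549 cells (5 × 10^5 per 2 mL well, RPMI1640 with 10% heat-inactivated FBS) exposed 48 h to compounds at 1, 5 or 25 µM. SDS lysates normalised by BCA, separated on 5-20% SDS-PAGE, blotted to PVDF, blocked in 5% milk/TBS-T, probed for H3K4me3, H3K9me3, H3K27me3 and total H3, detected by HRP chemiluminescence.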

A549 [3] = experiment: Inhibition of KDM6 in human A549 cells assessed as increase in […] levels up to 25 uM after 48 hrs by Western blot analysis; type: cell-based; method in brief: as §2
[4] = target: Lysine-specific demethylase 5A (Homo sapiens, UniProt P29375); experiment: Inhibition of human C-terminal FLAG-tagged KDM5A (1 to 1090 residues) expressed in baculovirus infected Sf9 insect cells at 25 uM using H3(1-21)K4(Me3)-GGK(Biotin)/2-OG as substrate measured after 1 hr by Alphalisa assay relative to control; method in brief: as §1
[5] = target: T1, Lysine-specific demethylase 6B (Homo sapiens, UniProt O15054); experiment: Inhibition of human C-terminal FLAG-tagged KDM6B (1043 to end residues) expressed in baculovirus infected Sf9 insect cells at 25 uM using H3(21-44)-K27(Me3)-GK(Biotin)/2-OG as substrate measured after 1 hr by Alphalisa assay relative to control; method in brief: as §1
[6] = target: T1, Lysine-specific demethylase 6B; experiment: Inhibition of human C-terminal FLAG-tagged KDM6B (1043 to end residues) expressed in baculovirus infected Sf9 insect cells using H3(21-44)-K27(Me3)-GK(Biotin)/2-OG as substrate measured after 1 hr by Alphalisa assay; method in brief: as §1
[7] = target: T2, Lysine-specific demethylase 4A (Homo sapiens, UniProt O75164); experiment: Inhibition of human N-terminal His-tagged KDM4A (1 to 350 residues) expressed in Escherichia coli using H3(21-44)-K36(Me3)-GK(Biotin)/2-OG as substrate measured after 1 hr by Alphalisa assay; method in brief: as §1
T2 sequence (O75164 whole entry): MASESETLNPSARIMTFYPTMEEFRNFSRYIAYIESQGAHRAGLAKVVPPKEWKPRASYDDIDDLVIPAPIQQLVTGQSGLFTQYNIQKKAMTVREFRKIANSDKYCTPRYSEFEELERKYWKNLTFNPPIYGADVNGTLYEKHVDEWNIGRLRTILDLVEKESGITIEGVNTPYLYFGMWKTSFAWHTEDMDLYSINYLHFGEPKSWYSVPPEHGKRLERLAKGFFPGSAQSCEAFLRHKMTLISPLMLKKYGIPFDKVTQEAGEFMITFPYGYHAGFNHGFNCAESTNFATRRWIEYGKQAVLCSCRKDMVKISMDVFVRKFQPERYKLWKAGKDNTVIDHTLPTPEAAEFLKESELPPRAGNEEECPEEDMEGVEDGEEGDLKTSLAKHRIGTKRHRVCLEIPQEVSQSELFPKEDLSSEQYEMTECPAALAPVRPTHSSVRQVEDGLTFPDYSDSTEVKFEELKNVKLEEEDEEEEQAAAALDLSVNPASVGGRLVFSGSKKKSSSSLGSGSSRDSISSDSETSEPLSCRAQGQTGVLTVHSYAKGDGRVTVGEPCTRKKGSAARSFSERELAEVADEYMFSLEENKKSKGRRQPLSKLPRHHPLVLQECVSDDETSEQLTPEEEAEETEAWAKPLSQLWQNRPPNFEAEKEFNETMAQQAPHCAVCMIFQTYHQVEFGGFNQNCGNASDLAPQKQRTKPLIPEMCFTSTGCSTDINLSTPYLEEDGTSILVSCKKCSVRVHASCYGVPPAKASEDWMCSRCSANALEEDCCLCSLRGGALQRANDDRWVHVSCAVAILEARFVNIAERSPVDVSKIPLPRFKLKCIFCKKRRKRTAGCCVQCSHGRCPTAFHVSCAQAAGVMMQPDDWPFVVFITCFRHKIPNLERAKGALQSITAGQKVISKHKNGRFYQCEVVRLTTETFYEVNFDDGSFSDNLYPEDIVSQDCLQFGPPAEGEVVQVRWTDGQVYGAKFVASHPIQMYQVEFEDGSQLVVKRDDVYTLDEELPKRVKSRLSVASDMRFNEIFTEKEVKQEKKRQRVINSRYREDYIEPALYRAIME

T1 sequence (O15054 whole entry): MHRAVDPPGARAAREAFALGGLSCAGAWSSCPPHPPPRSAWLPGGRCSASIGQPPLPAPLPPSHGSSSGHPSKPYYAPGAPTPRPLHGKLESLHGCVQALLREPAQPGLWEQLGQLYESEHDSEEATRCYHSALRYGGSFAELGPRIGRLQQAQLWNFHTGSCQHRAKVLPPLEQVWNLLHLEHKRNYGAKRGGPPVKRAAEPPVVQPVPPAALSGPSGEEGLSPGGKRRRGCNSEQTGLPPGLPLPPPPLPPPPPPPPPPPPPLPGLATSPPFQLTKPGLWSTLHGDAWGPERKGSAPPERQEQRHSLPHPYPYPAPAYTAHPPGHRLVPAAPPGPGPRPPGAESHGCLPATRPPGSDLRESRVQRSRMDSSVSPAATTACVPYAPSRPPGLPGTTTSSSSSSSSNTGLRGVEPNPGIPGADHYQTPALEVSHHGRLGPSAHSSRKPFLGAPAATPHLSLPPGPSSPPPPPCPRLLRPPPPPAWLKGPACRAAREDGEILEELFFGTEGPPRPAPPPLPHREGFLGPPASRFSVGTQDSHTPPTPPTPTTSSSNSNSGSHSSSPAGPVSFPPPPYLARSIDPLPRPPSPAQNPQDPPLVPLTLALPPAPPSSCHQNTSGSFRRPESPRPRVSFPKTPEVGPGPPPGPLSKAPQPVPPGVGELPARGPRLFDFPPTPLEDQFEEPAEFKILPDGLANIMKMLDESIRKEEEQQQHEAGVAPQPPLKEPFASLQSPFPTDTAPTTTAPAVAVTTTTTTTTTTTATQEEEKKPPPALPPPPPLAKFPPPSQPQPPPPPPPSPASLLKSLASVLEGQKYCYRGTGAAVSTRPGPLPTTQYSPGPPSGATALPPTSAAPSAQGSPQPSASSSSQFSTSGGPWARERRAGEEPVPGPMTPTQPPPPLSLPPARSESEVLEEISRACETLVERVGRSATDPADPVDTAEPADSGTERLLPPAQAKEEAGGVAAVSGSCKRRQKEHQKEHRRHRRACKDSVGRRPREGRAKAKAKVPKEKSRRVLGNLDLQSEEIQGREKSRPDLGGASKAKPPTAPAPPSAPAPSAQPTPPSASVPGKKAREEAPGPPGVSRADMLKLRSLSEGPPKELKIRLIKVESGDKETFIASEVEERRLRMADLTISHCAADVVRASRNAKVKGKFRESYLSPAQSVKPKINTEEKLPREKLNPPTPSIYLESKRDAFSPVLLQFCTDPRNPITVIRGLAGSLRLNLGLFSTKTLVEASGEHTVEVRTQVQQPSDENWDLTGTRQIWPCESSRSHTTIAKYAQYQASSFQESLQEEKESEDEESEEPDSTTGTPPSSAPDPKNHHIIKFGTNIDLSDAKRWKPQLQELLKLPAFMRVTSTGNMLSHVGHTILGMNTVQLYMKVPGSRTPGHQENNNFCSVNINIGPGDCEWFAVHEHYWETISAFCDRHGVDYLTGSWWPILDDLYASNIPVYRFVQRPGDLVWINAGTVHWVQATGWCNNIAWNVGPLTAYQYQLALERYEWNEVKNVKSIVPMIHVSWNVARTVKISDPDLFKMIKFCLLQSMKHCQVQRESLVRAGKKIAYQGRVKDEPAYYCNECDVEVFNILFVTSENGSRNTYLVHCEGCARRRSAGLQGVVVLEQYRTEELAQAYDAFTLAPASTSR
Sequence of Histone lysine demethylase PHF8 (Q9UPP1 whole entry, the tested form may be a part): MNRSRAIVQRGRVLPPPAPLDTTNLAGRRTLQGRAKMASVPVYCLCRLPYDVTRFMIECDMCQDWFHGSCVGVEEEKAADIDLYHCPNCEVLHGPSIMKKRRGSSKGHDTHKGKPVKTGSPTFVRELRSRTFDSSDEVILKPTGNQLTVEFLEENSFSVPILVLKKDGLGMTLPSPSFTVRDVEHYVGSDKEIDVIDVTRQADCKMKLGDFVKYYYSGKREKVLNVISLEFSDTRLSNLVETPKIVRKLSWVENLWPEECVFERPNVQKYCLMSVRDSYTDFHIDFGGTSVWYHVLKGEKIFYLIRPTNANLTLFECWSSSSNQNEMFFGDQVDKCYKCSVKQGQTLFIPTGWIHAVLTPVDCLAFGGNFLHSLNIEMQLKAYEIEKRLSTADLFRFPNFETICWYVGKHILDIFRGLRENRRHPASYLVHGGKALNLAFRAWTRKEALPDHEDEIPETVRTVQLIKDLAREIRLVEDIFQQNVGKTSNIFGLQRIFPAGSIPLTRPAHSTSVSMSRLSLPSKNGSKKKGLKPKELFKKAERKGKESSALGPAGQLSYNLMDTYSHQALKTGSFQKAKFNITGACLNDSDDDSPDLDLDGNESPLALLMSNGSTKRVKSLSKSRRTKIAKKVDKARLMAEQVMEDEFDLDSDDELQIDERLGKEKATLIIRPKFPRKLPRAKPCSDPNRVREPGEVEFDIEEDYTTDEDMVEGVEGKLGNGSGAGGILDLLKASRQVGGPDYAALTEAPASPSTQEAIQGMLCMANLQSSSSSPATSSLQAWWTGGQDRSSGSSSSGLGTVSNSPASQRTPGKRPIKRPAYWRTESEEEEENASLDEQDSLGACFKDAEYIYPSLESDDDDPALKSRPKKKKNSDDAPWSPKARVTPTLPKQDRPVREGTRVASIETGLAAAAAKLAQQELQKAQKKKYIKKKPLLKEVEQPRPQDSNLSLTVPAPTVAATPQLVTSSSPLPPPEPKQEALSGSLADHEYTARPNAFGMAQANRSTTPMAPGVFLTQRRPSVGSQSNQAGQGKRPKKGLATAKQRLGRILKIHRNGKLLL
Sequence of Lysine-specific demethylase 5A (P29375 whole entry, the tested form may be a part): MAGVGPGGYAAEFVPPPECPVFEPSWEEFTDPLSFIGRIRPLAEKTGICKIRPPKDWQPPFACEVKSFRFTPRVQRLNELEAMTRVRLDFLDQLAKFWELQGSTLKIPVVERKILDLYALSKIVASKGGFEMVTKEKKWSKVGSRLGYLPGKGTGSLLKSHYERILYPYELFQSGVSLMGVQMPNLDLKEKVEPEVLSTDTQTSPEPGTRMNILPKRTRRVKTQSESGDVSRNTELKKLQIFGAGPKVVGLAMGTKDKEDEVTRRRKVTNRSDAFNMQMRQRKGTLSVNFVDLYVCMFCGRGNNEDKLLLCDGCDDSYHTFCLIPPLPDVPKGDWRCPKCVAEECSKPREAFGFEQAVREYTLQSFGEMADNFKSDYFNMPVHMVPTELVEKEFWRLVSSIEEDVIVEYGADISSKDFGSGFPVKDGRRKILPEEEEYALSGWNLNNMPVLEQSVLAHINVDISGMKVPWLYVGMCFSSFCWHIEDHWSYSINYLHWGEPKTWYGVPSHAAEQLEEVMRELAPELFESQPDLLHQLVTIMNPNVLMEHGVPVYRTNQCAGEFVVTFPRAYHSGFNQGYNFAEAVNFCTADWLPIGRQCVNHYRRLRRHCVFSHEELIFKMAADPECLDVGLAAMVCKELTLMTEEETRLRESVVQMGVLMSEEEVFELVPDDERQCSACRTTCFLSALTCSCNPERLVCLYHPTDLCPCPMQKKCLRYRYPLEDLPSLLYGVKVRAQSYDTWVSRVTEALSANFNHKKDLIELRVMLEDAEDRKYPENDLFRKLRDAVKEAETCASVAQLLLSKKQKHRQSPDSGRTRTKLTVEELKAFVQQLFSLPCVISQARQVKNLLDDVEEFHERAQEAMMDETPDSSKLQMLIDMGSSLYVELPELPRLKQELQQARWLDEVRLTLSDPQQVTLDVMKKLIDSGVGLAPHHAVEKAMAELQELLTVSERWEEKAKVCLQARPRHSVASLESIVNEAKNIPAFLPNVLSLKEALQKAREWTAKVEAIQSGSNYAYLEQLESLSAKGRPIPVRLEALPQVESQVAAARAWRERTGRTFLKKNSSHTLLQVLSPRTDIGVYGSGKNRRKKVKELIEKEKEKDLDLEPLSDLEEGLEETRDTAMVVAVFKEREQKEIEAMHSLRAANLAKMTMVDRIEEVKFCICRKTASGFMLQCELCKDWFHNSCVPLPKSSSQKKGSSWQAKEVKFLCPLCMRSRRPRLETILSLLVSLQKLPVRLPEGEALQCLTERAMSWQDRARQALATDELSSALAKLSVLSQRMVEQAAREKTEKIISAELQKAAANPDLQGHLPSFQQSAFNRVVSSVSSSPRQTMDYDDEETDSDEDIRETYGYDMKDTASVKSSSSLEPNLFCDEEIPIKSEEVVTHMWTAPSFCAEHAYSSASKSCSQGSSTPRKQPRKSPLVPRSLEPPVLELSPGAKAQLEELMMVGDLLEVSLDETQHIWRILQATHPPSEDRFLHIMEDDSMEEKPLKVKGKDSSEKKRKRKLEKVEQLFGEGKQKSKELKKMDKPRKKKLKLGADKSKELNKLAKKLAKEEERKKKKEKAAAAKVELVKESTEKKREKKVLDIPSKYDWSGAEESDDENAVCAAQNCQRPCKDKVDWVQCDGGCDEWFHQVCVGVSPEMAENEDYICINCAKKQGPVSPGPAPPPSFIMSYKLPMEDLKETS

Row | inhibition [1] [%] | inhibition [4] [%] | inhibition [5] [%] | pIC50 [6] | pIC50 [7] | SMILES | inhibition (A549 [2]) | inhibition (A549 [3])
1 | 11.8 |  |  |  |  | CCCCCCN(C)CCc1ccc(-c2[nH]c3c(C#N)cnn3c(=O)c2C(C)C)cc1 | inactive | inactive
2 |  | 89.9 |  |  |  | CCCCCN(C)CCCCC(=O)N(O)CCC(=O)O |  | 
3 |  | 100 | 69.1 | 4.84 |  | CC(C)c1c(-c2ccccc2)[nH]c2c(C#N)cnn2c1=O |  | 
4 | 12.1 |  |  | < 4.30 | 4.60 | CCCCCCN(C)Cc1ccc(-c2[nH]c3c(C#N)cnn3c(=O)c2C(C)C)cc1 | inactive | inactive
